This is an account of results in ChEMBL document CHEMBL1914440, “Discovery of potent, selective, and orally bioavailable alkynylphenoxyacetic acid CRTH2 (DP2) receptor antagonists for the treatment of allergic inflammatory diseases” (J Med Chem, 2011).

Data set [1] addresses T1, Prostaglandin D2 receptor 2 (Homo sapiens, UniProt Q9Y5Y4).
T1 sequence (Q9Y5Y4 whole entry): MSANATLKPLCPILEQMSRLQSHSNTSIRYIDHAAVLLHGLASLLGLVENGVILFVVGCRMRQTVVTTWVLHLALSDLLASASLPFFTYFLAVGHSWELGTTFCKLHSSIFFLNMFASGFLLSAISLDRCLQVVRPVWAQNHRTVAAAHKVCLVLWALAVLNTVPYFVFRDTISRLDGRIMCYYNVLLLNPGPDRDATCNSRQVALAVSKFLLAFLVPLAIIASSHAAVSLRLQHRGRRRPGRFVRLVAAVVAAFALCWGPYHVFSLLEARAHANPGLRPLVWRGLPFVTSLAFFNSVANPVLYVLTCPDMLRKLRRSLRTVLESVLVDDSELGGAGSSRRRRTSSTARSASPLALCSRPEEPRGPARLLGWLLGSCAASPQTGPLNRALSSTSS
Briefly: Displacement of [3H]PGD2 from human CRTH2 expressed in chinese hamster CHO cells by liquid scintillation counting. It counts as cell-based. The procedure, abridged:
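Scintillation proximity competition assay: 2–5 μg human CRTH2 cell membranes, 1.5 nM [3H]PGD2, WGA-SPA beads, 10 mM HEPES/KOH pH 7.4, 10 mM MnCl2, protease inhibitors, 1% DMSO; 90 min, room temperature, shaking. Nonspecific binding defined with 1 μM PGD2. Ki by Cheng–Prusoff, mean of ≥3 independent dose–response experiments.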
In general terms: In a radioligand displacement assay an active substance lowers the binding of a labelled ligand.

The nature of data set [2]: Intrinsic clearance in human liver microsomes assessed per mg of protein at 1 uM by LC/MS/MS analysis. Type of data set: ADME, Microsome.
A short description of data set [3]: Intrinsic clearance in rat liver microsomes assessed per mg of protein at 1 uM by LC/MS/MS analysis. Type of data set: ADME, Microsome.
A short description of data set [4]: Percentage unbound in human plasma. Type of data set: ADME, cell-free.
Data set [5] in a line: Percentage unbound in rat plasma. It counts as ADME, cell-free.
The nature of data set [6]: Percentage unbound in mouse plasma. It counts as ADME, cell-free.
Data set [7] is described as follows: Clearance in BALB/c mouse at 5 mg/kg, po by LC/MS/MS analysis. Type of data set: ADME, organism-based. The arrangement: dose 5 mg/kg, route oral. As to conditions: in vivo.
Data set [8] in a line: Oral bioavailability in BALB/c mouse at 5 mg/kg by LC/MS/MS analysis. As to conditions: in vivo. It counts as ADME, organism-based. In short, it runs like this:
(§1)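 Mouse PK after a 5 mg/kg oral dose.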

Data set [9] is described as follows: AUC in BALB/c mouse at 5 mg/kg, po. It counts as ADME, organism-based. The arrangement: dose 5 mg/kg, route oral. As to conditions: plasma. The procedure, abridged: as §1

Structures are written as SMILES.

For `Cc1ccc(S(=O)(=O)N2CCCCC2C)cc1C#Cc1cc(Cl)ccc1OCC(=O)O` (stereo not drawn), the inhibitory constant (Ki) (as a rule, the equilibrium dissociation constant of an inhibitor or competing ligand from its target) in [1] is 1.9 nM. Also, the figures for the microsomal CLint at 1 µM in [2] and in data set [3] were 89 µL/min/mg and 418 µL/min/mg, respectively.

As for `CCNS(=O)(=O)c1ccc(C)c(C#Cc2cc(Cl)ccc2OCC(=O)O)c1`, in [1], the affinity, expressed as Ki, was 4.4 nM. Further, the results for the fraction unbound in data set [4], in [5] and in data set [6] were 0.005, 0.008 and 0.008, respectively. In addition, the microsomal CLint – broadly, a measure of how fast metabolising enzymes remove a compound, apart from limits set by blood flow – at 1 µM is less than 10 µL/min/mg in [2] and 24 µL/min/mg in [3].

`CCCc1ccc(S(C)(=O)=O)cc1C#Cc1cc(Cl)ccc1OCC(=O)O` had a Ki in data set [1] of 8.6 nM. Besides, the values for the fraction unbound in data set [4], in [5] and in [6] were 0.002, 0.002 and 0.006, respectively.

The compound `O=C(O)COc1ccc(Cl)cc1C#Cc1ccc(CO)cc1F` showed a Ki in data set [1] of 28 nM. Besides, the microsomal CLint at 1 µM in data set [2] and in data set [3] was less than 10 µL/min/mg throughout. The CL/F (as a rule, clearance divided by bioavailability, as obtained after extravascular dosing) in data set [7] is 35 mL/min/kg. Moreover, in [8], the bioavailability is 3%.

As to `Cc1ccc(S(=O)(=O)N2CCOCC2)cc1C#Cc1cc(Cl)ccc1OCC(=O)O`, the Ki in data set [1] was 3.6 nM. In addition, the microsomal CLint at 1 µM in data set [2] was less than 10 µL/min/mg; in data set [3], 10 µL/min/mg. The compound further gave a CL/F in data set [7] of 31.7 mL/min/kg. Further, the bioavailability in [8] was found to be 48%. Besides, the AUC (as a rule, concentration integrated over time) in data set [9] is 1220 ng·h/mL.

The compound `CC(C)c1ccc(S(C)(=O)=O)cc1C#Cc1cc(Cl)ccc1OCC(=O)O` displayed a Ki in data set [1] of 4.6 nM. Also, the fraction unbound – broadly, free concentration divided by total concentration – in [4] stood at 0.003; in data set [5], 0.004; in data set [6], 0.013. This compound also had an apparent clearance (CL/F) in data set [7] of 8.33 mL/min/kg. The bioavailability in data set [8] is 29%. The compound also registered an AUC in [9] of 2650 ng·h/mL.

For `CC(C)S(=O)(=O)c1ccc(F)c(C#Cc2cc(Cl)ccc2OCC(=O)O)c1`, in data set [1], affinity was put at a Ki of 4 nM. The same compound gave a CL/F in data set [7] of 5.83 mL/min/kg. Further, the bioavailability in data set [8] was 130%.

Take `O=C(O)COc1ccc(Cl)cc1C#Cc1ccc2c(c1)S(=O)(=O)c1ccccc1-2`: affinity in data set [1] was put at a Ki of 12 nM. In addition, in data set [4], the fraction unbound is less than 0.001. The compound also had a CL/F in data set [7] of 1.67 mL/min/kg.

`CN(C)S(=O)(=O)c1ccc(F)c(C#Cc2cc(Cl)ccc2OCC(=O)O)c1` registered a Ki in data set [1] of 3.1 nM. For the same compound, the results for the fraction unbound in [4], in [5] and in data set [6] were 0.009, 0.007 and 0.029, respectively. Besides, the microsomal CLint at 1 µM in data set [2] and in [3] was less than 10 µL/min/mg throughout. In data set [7], this compound had a CL/F of 10 mL/min/kg.

On to `Cc1ccc(S(=O)(=O)N(C)CC(C)C)cc1C#Cc1cc(Cl)ccc1OCC(=O)O`, for which, in [1], the Ki came to 4.2 nM. In addition, the intrinsic metabolic clearance (microsomal CLint) at 1 µM in data set [2] was determined as 79 µL/min/mg; in [3] it was 119 µL/min/mg.

Take `Cc1ccc(S(=O)(=O)CCCO)cc1C#Cc1cc(Cl)ccc1OCC(=O)O`: the Ki in data set [1] is 8 nM. The results for the fraction unbound in data set [4], in data set [5] and in [6] were 0.015, 0.018 and 0.048, respectively.

In data set [1], `O=C(O)COc1ccc(Cl)cc1C#Cc1cccnc1` came in with a Ki of 117 nM. Further, the fraction unbound in [4] was 0.029.

On to `CCCS(=O)(=O)c1ccc(Cl)c(C#Cc2cc(Cl)ccc2OCC(=O)O)c1`, for which affinity in data set [1] was put at a Ki of 2.1 nM. The fraction unbound in data set [4] is 0.003; in data set [5], 0.002; in data set [6], 0.006. The microsomal CLint at 1 µM in data set [2] and in [3] was less than 10 µL/min/mg each time. In data set [7], this compound gave a CL/F of 16.7 mL/min/kg. Moreover, the bioavailability in data set [8] was 112%.

`CC(C)S(=O)(=O)c1ccc(Cl)c(C#Cc2cc(Cl)ccc2OCC(=O)O)c1` yielded a Ki in [1] of 2.9 nM. In addition, the CL/F in data set [7] is 11.7 mL/min/kg.

For the compound `COCCN(C)S(=O)(=O)c1ccc(C)c(C#Cc2cc(Cl)ccc2OCC(=O)O)c1`, in [1], the inhibitory constant (Ki) is 4.1 nM. The fraction unbound in [4] came to 0.006; in [5], 0.007; in data set [6] it was 0.007. Besides, the microsomal CLint at 1 µM amounted to 32 µL/min/mg in data set [2] and 49 µL/min/mg in [3].

In turn, `Cc1ccc(S(=O)(=O)NC(C)C)cc1C#Cc1cc(Cl)ccc1OCC(=O)O` came in with a Ki in [1] of 3.4 nM. Further, the values for the fraction unbound in data set [4], in [5] and in data set [6] were 0.004, 0.004 and 0.01, respectively. Also, the results for the microsomal CLint at 1 µM in data set [2] and in data set [3] were less than 10 µL/min/mg and 12 µL/min/mg, respectively.

`Cc1ccc(S(=O)(=O)N(C)C(C)C)cc1C#Cc1cc(Cl)ccc1OCC(=O)O` gave a Ki in data set [1] of 3.8 nM. The fraction unbound in data set [4] is 0.002; in data set [6] it was 0.005. The microsomal CLint at 1 µM in data set [2] was less than 10 µL/min/mg; in data set [3], 64 µL/min/mg.

`CCN(CC)S(=O)(=O)c1ccc(C)c(C#Cc2cc(Cl)ccc2OCC(=O)O)c1` had a Ki in data set [1] of 3.4 nM.

Take `Cc1ccc(S(=O)(=O)N(C)CCN(C)C)cc1C#Cc1cc(Cl)ccc1OCC(=O)O`: affinity in data set [1] was put at a Ki of 369 nM.

In turn, `O=C(O)COc1ccc(Cl)cc1C#Cc1cccc(S(=O)(=O)CCO)c1` displayed a Ki in data set [1] of 10 nM. Further, the figures for the fraction unbound in [4], in data set [5] and in [6] were 0.047, 0.081 and 0.3, respectively.

Compound `O=C(O)COc1ccc(Cl)cc1C#Cc1ccccn1` came in with a Ki in data set [1] of 1120 nM.

In data set [1], `CCN(CC)C(=O)c1ccc(C#Cc2cc(Cl)ccc2OCC(=O)O)cc1S(=O)(=O)C(C)C` registered a Ki of 46 nM.

In turn, `CS(=O)(=O)Nc1cncc(C#Cc2cc(Cl)ccc2OCC(=O)O)c1` displayed a Ki in data set [1] of 19 nM.

`CC(C)c1ccc(S(C)(=O)=O)cc1C#Cc1cc(C#N)ccc1OCC(=O)O` came in with a Ki in data set [1] of 12 nM. In data set [7], the CL/F is 145 mL/min/kg. Also, the bioavailability in data set [8] worked out at 26%. This compound came in with an AUC in [9] of 151 ng·h/mL.

In turn, `N#Cc1ccc(OCC(=O)O)c(C#Cc2ccccc2Cl)c1` registered a Ki in data set [1] of 24 nM.

`CNS(=O)(=O)c1ccc(C)c(C#Cc2cc(Cl)ccc2OCC(=O)O)c1` showed a Ki in data set [1] of 10 nM.

The compound `CN(C)S(=O)(=O)c1cccc(C#Cc2cc(Cl)ccc2OCC(=O)O)c1` came in with a Ki in [1] of 14 nM.

The compound `COc1ccccc1C#Cc1cc(Cl)ccc1OCC(=O)O` showed a Ki in data set [1] of 190 nM.

In turn, `Cn1ccnc1C#Cc1cc(Cl)ccc1OCC(=O)O` registered a Ki in data set [1] of 1470 nM.

As to `CS(=O)(=O)c1cc(C#Cc2cc(Cl)ccc2OCC(=O)O)ccc1-c1ccc(C(F)(F)F)cc1`, in data set [1], the Ki is 43 nM. Compared with the last compound, the Ki is about 34-fold lower.

`Cc1ccc(S(=O)(=O)N(C)C)cc1C#Cc1cc(Cl)ccc1OCC(=O)O` gave a Ki in data set [1] of 5 nM. For the same compound, the values for the fraction unbound in data set [4], in [5] and in [6] were 0.004, 0.004 and 0.01, respectively. In addition, the microsomal CLint at 1 µM was less than 10 µL/min/mg in [2] and 22 µL/min/mg in data set [3].

`O=C(O)COc1ccc(Cl)cc1C#Cc1ccc2c(c1)S(=O)(=O)C=C2`: in data set [1], the Ki was 25 nM. In other words, the double-digit nanomolar range.

Consider `CCCS(=O)(=O)c1cccc(C#Cc2cc(-c3cccs3)ccc2OCC(=O)O)c1`, for which the Ki in data set [1] amounted to 12 nM.

On to `CC1(C)C(=O)c2ccc(C#Cc3cc(Cl)ccc3OCC(=O)O)cc2S1(=O)=O`, for which the Ki in data set [1] came to 31 nM.

The compound `O=C(O)COc1ccc(Cl)cc1C#Cc1ccccc1F` showed a Ki in data set [1] of 47 nM.

Regarding `O=C(O)COc1ccccc1C#Cc1ccccc1Cl`, the Ki in data set [1] was determined as 747 nM.

The compound `O=C(O)COc1ccc(Cl)cc1C#Cc1ccccc1` yielded a Ki in data set [1] of 108 nM.

`CC(C)S(=O)(=O)c1cc(C#Cc2cc(Cl)ccc2OCC(=O)O)ccc1C(=O)N(C)C`: the Ki in [1] is 65 nM. Compared with the last compound, the Ki is about 1.7-fold lower.

Compound `Cc1ncc(S(=O)(=O)N(C)C)cc1C#Cc1cc(Cl)ccc1OCC(=O)O` had a Ki in data set [1] of 41 nM.
